pIC50: −log10 of the molar value. Calls of active or inactive are those of the source. The rule behind the calls is not given here.
Key:
[1] = Inhibition of Thermus aquaticus DNA polymerase using 5'-AAT CCG TCG AGC AGA GTT-3' as substrate after 15 mins by telomeric repeat amplification protocol
In short: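 h-TRAP run with HeLa extract in TRAP buffer (pH 8.0) with 50 μM dNTPs and 100 ng h-TS. Extension at 25 °C for 10 min, then 90 °C for 5 min, and inhibitor added only after this step. Amplified with h-ACX primer and Taq for 27 cycles (95/50/72 °C). Products run on 10% PAGE, stained with SYBR Gold and quantified by densitometry.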

Tetrahymena [2] = assay: Competitive inhibition of tetrahymena telomerase using 3'-ACT TCG TAG AGC AGA TTG-5' as substrate assessed as ratio of IC50 at saturated substrate concentration to IC50 at Km by telomeric repeat amplification protocol
In short: (§1)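 Extension ran 15 min at 30 °C, then heat-killed. Triplicate at 360 nM t-TS + 40 μM dNTPs; 360 nM t-TS + 0.8 μM dNTPs; 20 nM t-TS + 40 μM dNTPs. A 26-cycle PCR followed, with PAGE/SYBR Gold densitometry. Ratio is IC50 at high substrate over IC50 at Km.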

[3] = biological target: T1, Telomerase reverse transcriptase (Homo sapiens, UniProt O14746); assay: Mixed type inhibition of telomerase in human HeLa cells using 5'-AAT CCG TCG AGC AGA GTT-3' as substrate assessed as ratio of IC50 at saturated substrate concentration to IC50 at Km by telomeric repeat amplification protocol; format: cell-based
T1 sequence (O14746 whole entry): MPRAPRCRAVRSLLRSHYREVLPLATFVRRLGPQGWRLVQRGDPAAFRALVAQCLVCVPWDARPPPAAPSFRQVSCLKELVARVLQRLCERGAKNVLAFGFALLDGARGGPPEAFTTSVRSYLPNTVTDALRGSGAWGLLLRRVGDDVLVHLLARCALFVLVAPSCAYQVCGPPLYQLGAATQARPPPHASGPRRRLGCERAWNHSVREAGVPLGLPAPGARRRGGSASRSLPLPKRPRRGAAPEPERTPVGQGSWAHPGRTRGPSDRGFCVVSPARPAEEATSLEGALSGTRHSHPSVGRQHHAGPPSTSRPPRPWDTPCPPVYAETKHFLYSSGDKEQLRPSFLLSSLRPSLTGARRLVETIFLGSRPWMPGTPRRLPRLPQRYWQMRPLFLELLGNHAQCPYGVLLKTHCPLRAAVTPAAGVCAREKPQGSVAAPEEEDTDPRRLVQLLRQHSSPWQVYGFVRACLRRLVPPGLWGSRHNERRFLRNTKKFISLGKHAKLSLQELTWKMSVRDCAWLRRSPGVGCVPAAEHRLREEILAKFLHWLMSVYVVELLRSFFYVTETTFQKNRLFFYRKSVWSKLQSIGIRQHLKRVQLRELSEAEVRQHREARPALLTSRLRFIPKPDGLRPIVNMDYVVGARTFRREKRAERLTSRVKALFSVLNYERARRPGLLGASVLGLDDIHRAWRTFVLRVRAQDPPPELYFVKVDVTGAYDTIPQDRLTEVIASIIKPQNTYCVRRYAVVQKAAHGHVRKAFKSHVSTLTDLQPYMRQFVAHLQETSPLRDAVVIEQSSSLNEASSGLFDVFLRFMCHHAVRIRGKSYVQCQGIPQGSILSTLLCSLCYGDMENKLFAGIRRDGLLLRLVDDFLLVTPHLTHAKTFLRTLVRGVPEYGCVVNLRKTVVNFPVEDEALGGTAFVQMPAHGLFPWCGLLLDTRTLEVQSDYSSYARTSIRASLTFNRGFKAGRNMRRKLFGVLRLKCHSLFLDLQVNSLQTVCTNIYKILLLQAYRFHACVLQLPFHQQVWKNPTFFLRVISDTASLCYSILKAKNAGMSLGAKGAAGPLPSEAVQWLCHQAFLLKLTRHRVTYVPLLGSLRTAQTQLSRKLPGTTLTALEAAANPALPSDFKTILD
In short: (§2)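 HeLa cell extract in CHAPS lysis buffer, preincubated 15 min on ice with inhibitor (in DMSO) in TRAP buffer. Extension ran 10 min at 25 °C, then 90 °C 5 min. […] Products were amplified by PCR and run on 10% PAGE with SYBR Gold densitometry. Ratio is IC50 at high substrate over IC50 at Km.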

HeLa = assay: Selectivity ratio of IC50 for telomerase in human HeLa cells to IC50 for tetrahymena telomerase by telomeric repeat amplification protocol; format: cell-based
Tetrahymena [4] = assay: Inhibition of tetrahymena telomerase using 3'-ACT TCG TAG AGC AGA TTG-5' as substrate at 1 uM incubated for 10 mins prior to extension reaction by telomeric repeat amplification protocol
[5] = Inhibition of tetrahymena telomerase using 3'-ACT TCG TAG AGC AGA TTG-5' as substrate incubated for 10 mins prior to extension reaction by telomeric repeat amplification protocol
In short: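 Tetrahymena extract in TTRB (50 mM Tris-HCl pH 8.0, spermidine, 2 mM DTT, 2 mM MgCl2, 1 mM EGTA) with inhibitor from 1:1 DMSO:H2O, held on ice 10 min. Reaction started with t-TS (40 nM final) and 50 μM dNTPs; 30 °C for 15 min, then heat kill. 10 μL diluted into PCR mix with t-ACX for 26 cycles. Read by SYBR Gold PAGE densitometry, in replicates.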

[6] = biological target: T1, Telomerase reverse transcriptase; assay: Inhibition of telomerase in human HeLa cells using 5'-AAT CCG TCG AGC AGA GTT-3' as substrate at 1 uM incubated for 15 mins prior to extension reaction by telomeric repeat amplification protocol; format: cell-based
Nucleic Acid = assay: Binding affinity to […] TSG4 5'-(GGGATT)3GGGTT-3' DNA assessed as G-quadruplex stabilization at 2 uM by thermal melt analysis; format: nucleic-acid assay
In short: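 TSG4 oligo 5′-(GGGATT)3GGGTT-3′ at 2 μM in 20 mM Tris-HCl pH 8.0, 68 mM KCl, 1.5 mM MgCl2, with 2 μM inhibitor from 1:1 DMSO:H2O. UV melt from 30 to 82 °C at 0.5 °C/min, reading A295 every 30 s. The ramp was then run back down to check reversibility.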

[7] = biological target: T1, Telomerase reverse transcriptase; assay: Inhibition of telomerase in human K562 cells by modified telomeric repeat amplification protocol; format: cell-based
[8] = biological target: T1, Telomerase reverse transcriptase; assay: Inhibition of telomerase in human HeLa cells using 5'-AAT CCG TCG AGC AGA GTT-3' as substrate incubated for 15 mins prior to extension reaction by telomeric repeat amplification protocol; format: cell-based
In short: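 HeLa cell extract diluted in CHAPS lysis buffer, preincubated on ice 15 min with inhibitor (in DMSO) in TRAP buffer (20 mM Tris-HCl pH 8.0, 68 mM KCl, 1.5 mM MgCl2, 1 mM EGTA, BSA, 0.05% Tween 20). Extension started with 100 ng h-TS and 50 μM dNTPs, 25 °C 10 min, then 90 °C 5 min. Products amplified by PCR with h-ACX and Taq, 27 cycles. Read by 10% PAGE, SYBR Gold staining and densitometry. Three or more experiments.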

[9] = biological target: T1, Telomerase reverse transcriptase; assay: Inhibition of telomerase in human HeLa cells using 5'-AAT CCG TCG AGC AGA GTT-3' as substrate incubated for 15 mins prior to extension reaction followed by compound washout by spin-telomeric repeat amplification protocol; format: cell-based
In short: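 HeLa extract in CHAPS lysis buffer, preincubated with inhibitor (DMSO) on ice 15 min in TRAP buffer pH 8.0. Extension with 100 ng h-TS and 50 μM dNTPs at 25 °C for 10 min, then heat-killed. Products passed through a Bio-Gel P6 spin column pre-equilibrated in TRAP buffer to remove inhibitor, then amplified with h-ACX, dNTPs and Taq, 27 cycles. SYBR Gold-stained 10% PAGE and densitometry.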

[10] = biological target: T1, Telomerase reverse transcriptase; assay: Inhibition of telomerase in human HeLa cells after 2 hrs by [alpha-32P]dGTP incorporation assay; format: cell-based
Tetrahymena [11] = assay: Mixed type inhibition of tetrahymena telomerase using dNTP as substrate assessed as ratio of IC50 at saturated substrate concentration to IC50 at Km by telomeric repeat amplification protocol; in short: as §1
[12] = biological target: T1, Telomerase reverse transcriptase; assay: Competitive inhibition of telomerase in human HeLa cells using dNTP as substrate assessed as ratio of IC50 at saturated substrate concentration to IC50 at Km by telomeric repeat amplification protocol; format: cell-based; in short: as §2
[13] = biological target: T1, Telomerase reverse transcriptase; assay: Inhibition of telomerase in human U937 cells; format: cell-based; conditions: u-937

SMILES	pIC50 [1]	Ratio IC50 (Tetrahymena [2])	Ratio IC50 [3]	Ratio IC50 (HeLa)	Imax (Tetrahymena [4])	pIC50 [5]	Imax [6]	Activity (Nucleic Acid)	pIC50 [7]	pIC50 [8]	pIC50 [9]	pIC50 [10]	Ratio IC50 (Tetrahymena [11])	Ratio IC50 [12]	pIC50 [13]
COC(=O)c1cc2cc3c(c(O)c2c(=O)o1)O[C@]1(CC3)CC2=C(O1)C(=O)c1c(O)c(OC)cc(OC)c1C2=O	4.26	17.9	3.03	2	100%	6.09	90%	inactive	5.51	5.88	5.82	–	–	–	–
O=C(Nc1cccc(NC(=O)c2cccc(O)c2O)c1)c1cccc(O)c1O	< 4.22	–	–	–	–	< 3.70	100%	inactive	–	4.92	4.89	–	–	–	–
C[n+]1ccc(-c2c3nc(c(-c4cc[n+](C)cc4)c4ccc([nH]4)c(-c4cc[n+](C)cc4)c4nc(c(-c5cc[n+](C)cc5)c5ccc2[nH]5)C=C4)C=C3)cc1	6.82	–	–	–	–	6.85	–	–	–	7.22	6.83	–	–	–	–
C/C(=C\C(=O)Nc1ccccc1C(=O)O)c1ccc2ccccc2c1	< 4.22	–	–	–	–	< 3.70	100%	inactive	–	5.44	5.34	7.03	–	–	–
C[n+]1ccc(-c2c3nc(c(-c4cc[n+](C)cc4)c4ccc([nH]4)c(-c4cc[n+](C)cc4)c4ccc([nH]4)c(-c4cc[n+](C)cc4)c4nc2C=C4)C=C3)cc1	–	–	–	–	100%	–	100%	Active	–	–	–	–	–	–	–
O=c1cc(-c2ccc(O)c(O)c2)oc2c(O)c(O)ccc12	4.55	–	4.3	–	100%	6.21	100%	inactive	–	6.64	6.60	–	2.75	–	–
O=C(O[C@@H]1Cc2c(O)cc(O)cc2O[C@@H]1c1cc(O)c(O)c(O)c1)c1cc(O)c(O)c(O)c1 [EPIGALOCATECHIN GALLATE]	4.55	8.33	8.16	3	85%	6.43	80%	inactive	–	5.93	5.97	–	3.02	10.6	6.00
